{"data": "Assay results of several laboratories", "matrix": "plasma", "note": "Compare with care: the assays were run in different laboratories."}
{"SMILES": "COc1ccc2c(c1)CN(C(=O)CCN1CCC(Cc3ccccc3)CC1)CC[S@@+]2[O-]", "species": "male human", "route": "intravenous", "dose": "0.4 mg/kg", "setting": "healthy volunteers", "AUC(0-t)": "2410 ng·h/mL"}
{"SMILES": "CC(C)n1c(C2CCNCC2)nc2c([N+](=O)[O-])c(Br)c(Br)cc21", "species": "human", "route": "oral", "dose": "50 mg", "setting": "patients", "AUC(0-t)": "451 ng·h/mL"}
{"SMILES": "CC(=O)O[C@H]1C(=O)[C@@]2(C)[C@H]([C@H](OC(=O)c3ccccc3)[C@]3(O)C[C@H](OC(=O)[C@H](O)[C@@H](NC(=O)c4ccccc4)c4ccccc4)C(C)=C1C3(C)C)[C@]1(OC(C)=O)CO[C@@H]1C[C@@H]2O", "species": "human", "route": "intravenous", "dose": "60 mg/m²", "AUC(0-t)": "2.1 µM·h"}
{"SMILES": "CC1(C)CC[C@]2(NC(=O)C(C)(F)F)CC[C@]3(C)[C@H](C(=O)C=C4[C@@]5(C)C=C(C#N)C(=O)C(C)(C)[C@@H]5CC[C@]43C)[C@@H]2C1", "species": "human", "route": "oral", "dose": "150 mg", "setting": "single dose", "AUC(0-t)": "1730 ng·h/mL"}
{"SMILES": "COc1ccc(-c2c(Nc3ccccn3)[nH]c3c(C4=CCCCC4)c(-c4ccccc4)nn3c2=O)cc1", "species": "human", "route": "oral", "dose": "100 mg once daily", "setting": "multiple doses, steady state, patients", "AUC(0-t)": "66300 ng·h/mL"}
{"SMILES": "C[C@@H](Oc1ccc(S(C)(=O)=O)cc1C(=O)N1C[C@@H]2C[C@]2(c2cc(C(F)(F)F)on2)C1)C(F)(F)F", "species": "human", "route": "oral", "dose": "10 mg", "setting": "single dose, fed", "AUC(0-t)": "1.81 µM·h"}
{"SMILES": "OC[C@H]1O[C@@H](c2cc(Cc3ccc(C4CC4)cc3)c(Cl)c3c2CCO3)[C@H](O)[C@@H](O)[C@@H]1O", "species": "human", "route": "oral", "dose": "0.3 mg", "setting": "single dose, fed", "AUC(0-t)": "24.6 ng·h/mL"}
{"SMILES": "CC(=O)N(C)[C@H]1CCN(C(=O)c2cnc3c(c2)C[C@](C)(c2ccc(F)cc2)N3)C1", "species": "male human", "route": "oral", "dose": "30 mg", "setting": "multiple doses, once daily", "AUC(0-t)": "3.42 µM·h"}
